Measurements from ChEMBL document CHEMBL1151761, “Radiohalogenated prostate-specific membrane antigen (PSMA)-based ureas as imaging agents for prostate cancer” (J Med Chem, 2008).

How the values were obtained:
Assay type in all cases: ADME, organism-based
[1] = Biodistribution in PC3 flu tumor of PSMA expressing human PC3 PIP and PSMA deficient human PC3 flu cells xenografted SCID mouse at 2 uCi, iv after 30 mins; conditions: in vivo, 0.5 h
Summary of the method: (§1)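 Male SCID mice carried subcutaneous PSMA+ PC-3 PIP (left shoulder) and PC-3 flu (right shoulder) xenografts, 1-5 × 10^6 cells in HBSS, and were used at 3-5 mm tumor diameter. Tail-vein injection of 2 µCi radioligand; four mice per time point, killed by cervical dislocation. %ID/g from a standard dilution of the dose, decay-corrected, mean ± SD; PIP tumor:organ ratios.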

Heart [2] = assay: Biodistribution in heart of PSMA expressing human PC3 PIP and PSMA deficient human PC3 flu cells xenografted SCID mouse at 2 uCi, iv after 5 hrs; conditions: in vivo
Lung = assay: Biodistribution in lung of PSMA expressing human PC3 PIP and PSMA deficient human PC3 flu cells xenografted SCID mouse at 2 uCi, iv after 60 mins; conditions: in vivo, 1 h
[3] = Biodistribution in large intestine of PSMA expressing human PC3 PIP and PSMA deficient human PC3 flu cells xenografted SCID mouse at 2 uCi, iv after 5 hrs; conditions: in vivo; summary of the method: as §1
[4] = Ratio of drug level in tumor to pancreas of human PSMA expressing PC3 PIP and PSMA deficient human PC3 flu cells xenografted SCID mouse at 2 uCi, iv after 2 hrs; conditions: in vivo; summary of the method: as §1
[5] = Ratio of drug level in tumor to muscle of human PSMA expressing PC3 PIP and PSMA deficient human PC3 flu cells xenografted SCID mouse at 2 uCi, iv after 30 mins; conditions: in vivo, 0.5 h; summary of the method: as §1
Blood = assay: Biodistribution in blood of PSMA expressing human PC3 PIP and PSMA deficient human PC3 flu cells xenografted SCID mouse at 2 uCi, iv after 30 mins; conditions: in vivo, 0.5 h
[6] = Ratio of drug level in tumor to blood of human PSMA expressing PC3 PIP and PSMA deficient human PC3 flu cells xenografted SCID mouse at 2 uCi, iv after 60 mins
Summary of the method: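 Male SCID mice carried subcutaneous xenografts of PSMA+ PC-3 PIP cells behind the left shoulder and PSMA− PC-3 flu cells behind the right (1–5 × 10^6 cells in HBSS), used at a tumour diameter of 3–5 mm. Each mouse received 2 μCi of radioiodinated tracer via the tail vein. Tissues were harvested at each time point for %ID/g against a standard dilution of the dose, decay-corrected. Ratios are PIP tumour:organ.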

[7] = Ratio of drug level in tumor to lung of human PSMA expressing PC3 PIP and PSMA deficient human PC3 flu cells xenografted SCID mouse at 2 uCi, iv after 2 hrs; conditions: in vivo; summary of the method: as §1
[8] = Biodistribution in PC3 flu tumor of PSMA expressing human PC3 PIP and PSMA deficient human PC3 flu cells xenografted SCID mouse at 2 uCi, iv after 60 mins; conditions: in vivo, 1 h; summary of the method: as §1
Kidney = assay: Biodistribution in kidney of PSMA expressing human PC3 PIP and PSMA deficient human PC3 flu cells xenografted SCID mouse at 2 uCi, iv after 5 hrs; conditions: in vivo
Liver [9] = assay: Biodistribution in liver of PSMA expressing human PC3 PIP and PSMA deficient human PC3 flu cells xenografted SCID mouse at 2 uCi, iv after 30 mins; conditions: in vivo, 0.5 h
[10] = Ratio of drug level in PC3 PIP tumor to PC3 flu tumor of human PSMA expressing PC3 PIP and PSMA deficient human PC3 flu cells xenografted SCID mouse at 2 uCi, iv after 30 mins; conditions: in vivo, 0.5 h; summary of the method: as §1
[11] = Ratio of drug level in tumor to small intestine of human PSMA expressing PC3 PIP and PSMA deficient human PC3 flu cells xenografted SCID mouse at 2 uCi, iv after 60 mins; conditions: in vivo, 1 h
Summary of the method: (§2)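 Male SCID mice carried subcutaneous xenografts: PSMA+ PC-3 PIP behind the left shoulder and PSMA− PC-3 flu behind the right, 1–5 × 10^6 cells in HBSS. Mice were used at 3–5 mm tumor diameter. 2 μCi was given by tail vein, and 4 mice per time point were killed by cervical dislocation. %ID/g came from a standard dilution of the dose, decay-corrected. Ratio is PIP tumor %ID/g to organ %ID/g.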

[12] = Ratio of drug level in tumor to pancreas of human PSMA expressing PC3 PIP and PSMA deficient human PC3 flu cells xenografted SCID mouse at 2 uCi, iv after 5 hrs; conditions: in vivo; summary of the method: as §2
[13] = Ratio of drug level in tumor to muscle of human PSMA expressing PC3 PIP and PSMA deficient human PC3 flu cells xenografted SCID mouse at 2 uCi, iv after 2 hrs; conditions: in vivo; summary of the method: as §1
[14] = Ratio of drug level in tumor to stomach of human PSMA expressing PC3 PIP and PSMA deficient human PC3 flu cells xenografted SCID mouse at 2 uCi, iv after 2 hrs; conditions: in vivo; summary of the method: as §2
[15] = Biodistribution in small intestine of PSMA expressing human PC3 PIP and PSMA deficient human PC3 flu cells xenografted SCID mouse at 2 uCi, iv after 60 mins; conditions: in vivo, 1 h; summary of the method: as §1
[16] = Ratio of drug level in tumor to spleen of human PSMA expressing PC3 PIP and PSMA deficient human PC3 flu cells xenografted SCID mouse at 2 uCi, iv after 30 mins; conditions: in vivo, 0.5 h; summary of the method: as §2
[17] = Ratio of drug level in tumor to lung of human PSMA expressing PC3 PIP and PSMA deficient human PC3 flu cells xenografted SCID mouse at 2 uCi, iv after 60 mins; conditions: in vivo, 1 h; summary of the method: as §1
[18] = Ratio of drug level in tumor to heart of human PSMA expressing PC3 PIP and PSMA deficient human PC3 flu cells xenografted SCID mouse at 2 uCi, iv after 30 mins; conditions: in vivo, 0.5 h; summary of the method: as §1
Muscle tissue = assay: Biodistribution in muscle of PSMA expressing human PC3 PIP and PSMA deficient human PC3 flu cells xenografted SCID mouse at 2 uCi, iv after 2 hrs; conditions: in vivo
Pancreas = assay: Biodistribution in pancreas of PSMA expressing human PC3 PIP and PSMA deficient human PC3 flu cells xenografted SCID mouse at 2 uCi, iv after 30 mins; conditions: in vivo, 0.5 h
[19] = Ratio of drug level in tumor to liver of human PSMA expressing PC3 PIP and PSMA deficient human PC3 flu cells xenografted SCID mouse at 2 uCi, iv after 60 mins; conditions: in vivo, 1 h; summary of the method: as §1
Heart [20] = assay: Biodistribution in heart of PSMA expressing human PC3 PIP and PSMA deficient human PC3 flu cells xenografted SCID mouse at 2 uCi, iv after 30 mins; conditions: in vivo, 0.5 h
[21] = Biodistribution in large intestine of PSMA expressing human PC3 PIP and PSMA deficient human PC3 flu cells xenografted SCID mouse at 2 uCi, iv after 30 mins; conditions: in vivo, 0.5 h; summary of the method: as §1
[22] = Ratio of drug level in PC3 PIP tumor to PC3 flu tumor of human PSMA expressing PC3 PIP and PSMA deficient human PC3 flu cells xenografted SCID mouse at 2 uCi, iv after 5 hrs; conditions: in vivo; summary of the method: as §1
Liver [23] = assay: Biodistribution in liver of PSMA expressing human PC3 PIP and PSMA deficient human PC3 flu cells xenografted SCID mouse at 2 uCi, iv after 2 hrs; conditions: in vivo
Spleen = assay: Biodistribution in spleen of PSMA expressing human PC3 PIP and PSMA deficient human PC3 flu cells xenografted SCID mouse at 2 uCi, iv after 30 mins; conditions: in vivo, 0.5 h

Structure (SMILES): O=C(O)CC[C@H](NC(=O)N[C@@H](CCCCNC(=O)c1ccc([18F])cc1)C(=O)O)C(=O)O
- Drug uptake [1]: 0.8 % ID/g
- Drug uptake (Heart [2]): 0.03 % ID/g
- Drug uptake (Lung): 0.5 % ID/g
- Drug uptake [3]: 0.6 % ID/g
- Ratio [4]: 25
- Ratio [5]: 4
- Drug uptake (Blood): 2.5 % ID/g
- Kp at 1 h [6]: 9
- Ratio [7]: 4
- Drug uptake [8]: 0.3 % ID/g
- Drug uptake (Kidney): 14 % ID/g
- Drug uptake (Liver [9]): 8.7 % ID/g
- Ratio [10]: 11
- Ratio [11]: 11
- Ratio [12]: 70
- Ratio [13]: 19
- Ratio [14]: 13
- Drug uptake [15]: 0.6 % ID/g
- Ratio [16]: 0.7
- Ratio [17]: 13
- Ratio [18]: 11
- Drug uptake (Muscle tissue): 0.2 % ID/g
- Drug uptake (Pancreas): 0.8 % ID/g
- Ratio [19]: 1
- Drug uptake (Heart [20]): 0.8 % ID/g
- Drug uptake [21]: 1.2 % ID/g
- Ratio [22]: 35
- Drug uptake (Liver [23]): 11.7 % ID/g
- Drug uptake (Spleen): 12.7 % ID/g
